Data from ChEMBL document CHEMBL4346684, “Synthesis and structure-bactericidal activity relationships of non-ketolides: 9-Oxime clarithromycin 11,12-cyclic carbonate featured with three-to eight-atom-length spacers at 3-OH” (Eur J Med Chem, 2019).
≈ marks a conversion by molar mass, not a printed value.

Key:
Type in all cases: functional
Streptococcus pneumoniae [1] = assay: Antimicrobial activity against mef-encoded erythromycin resistant Streptococcus pneumoniae PU09 incubated in CAMHB medium for 20 to 24 hrs by two-fold microbroth dilution method
Staphylococcus aureus [2] = assay: Bactericidal activity against constitutively erythromycin resistant and methicillin-resistant Staphylococcus aureus PU20 expressing c-ermC assessed as reduction in colony formation incubated in CAMHB medium for 20 hrs followed by 24 hrs subculturing in the medium without test compound
Streptococcus pneumoniae [3] = assay: Ratio of MBC to MIC for erythromycin-susceptible Streptococcus pneumoniae ATCC 49619
Streptococcus pyogenes [4] = assay: Antimicrobial activity against inducibly erythromycin resistant Streptococcus pyogenes 01-968 expressing i-ermA incubated in CAMHB medium for 20 to 24 hrs by two-fold microbroth dilution method
Streptococcus pneumoniae [5] = assay: Bactericidal activity against mef-encoded erythromycin resistant Streptococcus pneumoniae PU09 assessed as reduction in colony formation incubated in CAMHB medium for 20 to 24 hrs followed by 24 hrs subculturing in the medium without test compound
Staphylococcus aureus [6] = assay: Antimicrobial activity against constitutively erythromycin resistant and methicillin resistant Staphylococcus aureus PU20 expressing c-ermC incubated in CAMHB medium for 20 hrs by two-fold microbroth dilution method; settings: PU20, 20 h
Procedure, shortened: (§1)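 Purified fresh Staphylococcus isolate at about 5×10^5 CFU/ml final in CAMHB, 35 °C for 20 h. Each run included ATCC strains and reference antibiotics as QC, plus an antibiotic-free growth control.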

Moraxella catarrhalis [7] = assay: Ratio of MBC to MIC for erythromycin-susceptible Moraxella catarrhalis 13L332
Staphylococcus aureus [8] = assay: Antimicrobial activity against inducibly erythromycin-resistant and methicillin resistant Staphylococcus aureus PU32 expressing i-ermA incubated in CAMHB medium for 20 hrs by two-fold microbroth dilution method; settings: PU32, 20 h; procedure, shortened: as §1
Moraxella catarrhalis [9] = assay: Antimicrobial activity against erythromycin-susceptible Moraxella catarrhalis 13L332 incubated in CAMHB medium for 20 hrs by two-fold microbroth dilution method; settings: 13L332, 20 h
Procedure, shortened: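 Clinical isolates and ATCC strains, purified by plate activation and used fresh; inoculum about 5×10^5 CFU/ml final. Grown in CAMHB at 35 °C for 20 h.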

Streptococcus pneumoniae [10] = assay: Antimicrobial activity against erythromycin-susceptible Streptococcus pneumoniae ATCC 49619 incubated in CAMHB medium for 20 to 24 hrs by two-fold microbroth dilution method
Streptococcus pyogenes [11] = assay: Bactericidal activity against inducibly erythromycin resistant Streptococcus pyogenes 01-968 expressing i-ermA assessed as reduction in colony formation incubated in CAMHB medium for 20 to 24 hrs followed by 24 hrs subculturing in the medium without test compound
Streptococcus pyogenes [12] = assay: Ratio of MBC to MIC for inducibly erythromycin resistant Streptococcus pyogenes 01-968 expressing i-ermA
Staphylococcus aureus [13] = assay: Bactericidal activity against inducibly erythromycin-resistant and methicillin resistant Staphylococcus aureus PU32 expressing i-ermA assessed as reduction in colony formation incubated in CAMHB medium for 20 hrs followed by 24 hrs subculturing in the medium without test compound
Streptococcus pneumoniae [14] = assay: Bactericidal activity against erythromycin-susceptible Streptococcus pneumoniae ATCC 49619 assessed as reduction in colony formation incubated in CAMHB medium for 20 to 24 hrs followed by 24 hrs subculturing in the medium without test compound
Moraxella catarrhalis [15] = assay: Bactericidal activity against erythromycin-susceptible Moraxella catarrhalis 13L332 assessed as reduction in colony formation incubated in CAMHB medium for 20 hrs followed by 24 hrs subculturing in the medium without test compound
Haemophilus influenzae [16] = assay: Bactericidal activity against azithromycin-susceptible Haemophilus influenzae ATCC 49247 assessed as reduction in colony formation incubated in HTM broth medium for 20 to 24 hrs followed by 24 hrs subculturing in the medium without test compound
Staphylococcus aureus [17] = assay: Ratio of MBC to MIC for inducibly erythromycin-resistant and methicillin resistant Staphylococcus aureus PU32 expressing i-ermA
Haemophilus influenzae [18] = assay: Ratio of MBC to MIC for azithromycin-susceptible Haemophilus influenzae ATCC 49247
Haemophilus influenzae [19] = assay: Antimicrobial activity against azithromycin-susceptible Haemophilus influenzae ATCC 49247 incubated in HTM broth medium for 20 to 24 hrs by two-fold microbroth dilution method
Streptococcus pneumoniae [20] = assay: Ratio of MBC to MIC for mef-encoded erythromycin resistant Streptococcus pneumoniae PU09

| Structure (SMILES) | MIC (Streptococcus pneumoniae [1]) [µg/mL] | MBC (Staphylococcus aureus [2]) [µg/mL] | Ratio (Streptococcus pneumoniae [3]) | MIC (Streptococcus pyogenes [4]) [µg/mL] | MBC (Streptococcus pneumoniae [5]) [µg/mL] | MIC (Staphylococcus aureus [6]) [µg/mL] | Ratio (Moraxella catarrhalis [7]) | MIC (Staphylococcus aureus [8]) [µg/mL] | MIC (Moraxella catarrhalis [9]) [µg/mL] | MIC (Streptococcus pneumoniae [10]) [µg/mL] | MBC (Streptococcus pyogenes [11]) [µg/mL] | Ratio (Streptococcus pyogenes [12]) | MBC (Staphylococcus aureus [13]) [µg/mL] | MBC (Streptococcus pneumoniae [14]) [µg/mL] | MBC (Moraxella catarrhalis [15]) [µg/mL] | MBC (Haemophilus influenzae [16]) [µg/mL] | Ratio (Staphylococcus aureus [17]) | Ratio (Haemophilus influenzae [18]) | MIC (Haemophilus influenzae [19]) [µg/mL] | Ratio (Streptococcus pneumoniae [20]) |
| --- | --- | --- | --- | --- | --- | --- | --- | --- | --- | --- | --- | --- | --- | --- | --- | --- | --- | --- | --- | --- |
| CC[C@H]1OC(=O)[C@H](C)[C@@H](OCC#Cc2ccc(NC(=O)c3ccccn3)nc2)[C@H](C)[C@@H](O[C@@H]2O[C@H](C)C[C@H](N(C)C)[C@H]2O)[C@](C)(OC)C[C@@H](C)/C(=N\OC)[C@H](C)[C@H]2OC(=O)O[C@@]21C | 4 (≈ 4.55 µM) | > 256 | 4 | 16 (≈ 18.2 µM) | 16 (≈ 18.2 µM) | 128 (≈ 145 µM) | 1 | > 256 | 8 (≈ 9.09 µM) | 4 (≈ 4.55 µM) | 16 (≈ 18.2 µM) | 1 | > 256 | 16 (≈ 18.2 µM) | 8 (≈ 9.09 µM) |  |  |  |  |  |
| C=CCNCCC(=O)O[C@H]1[C@H](C)[C@@H](O[C@@H]2O[C@H](C)C[C@H](N(C)C)[C@H]2O)[C@](C)(OC)C[C@@H](C)/C(=N\OC)[C@H](C)[C@H]2OC(=O)O[C@]2(C)[C@@H](CC)OC(=O)[C@@H]1C | 4 (≈ 5.29 µM) |  | 2 | 1 (≈ 1.32 µM) | 8 (≈ 10.6 µM) | > 256 |  | 32 (≈ 42.3 µM) |  | 1 (≈ 1.32 µM) | > 8 | >8 | > 256 | 2 (≈ 2.65 µM) |  | 256 (≈ 339 µM) | >8 | 1 | 256 (≈ 339 µM) |  |
| CC[C@H]1OC(=O)[C@H](C)[C@@H](OCC#Cc2cncc(NC(=O)c3ccccn3)c2)[C@H](C)[C@@H](O[C@@H]2O[C@H](C)C[C@H](N(C)C)[C@H]2O)[C@](C)(OC)C[C@@H](C)/C(=N\OC)[C@H](C)[C@H]2OC(=O)O[C@@]21C | 4 (≈ 4.55 µM) | > 256 | 4 | 16 (≈ 18.2 µM) | 16 (≈ 18.2 µM) | 256 (≈ 291 µM) | 2 | > 256 | 8 (≈ 9.09 µM) | 4 (≈ 4.55 µM) | 32 (≈ 36.4 µM) | 2 | > 256 | 16 (≈ 18.2 µM) | 16 (≈ 18.2 µM) |  |  |  |  |  |
| CC[C@H]1OC(=O)[C@H](C)[C@@H](OC(=O)CCNCC#Cc2cccnc2)[C@H](C)[C@@H](O[C@@H]2O[C@H](C)C[C@H](N(C)C)[C@H]2O)[C@](C)(OC)C[C@@H](C)/C(=N\OC)[C@H](C)[C@H]2OC(=O)O[C@@]21C | 8 (≈ 9.63 µM) | > 256 | 4 | 8 (≈ 9.63 µM) | 16 (≈ 19.3 µM) | 256 (≈ 308 µM) |  | 64 (≈ 77 µM) |  | 1 (≈ 1.2 µM) | > 64 | >8 | > 256 | 4 (≈ 4.81 µM) |  | 256 (≈ 308 µM) | >4 | 1 | 256 (≈ 308 µM) | 2 |
| CC[C@H]1OC(=O)[C@H](C)[C@@H](OC(=O)CCNCCCc2cccnc2)[C@H](C)[C@@H](O[C@@H]2O[C@H](C)C[C@H](N(C)C)[C@H]2O)[C@](C)(OC)C[C@@H](C)/C(=N\OC)[C@H](C)[C@H]2OC(=O)O[C@@]21C | 2 (≈ 2.4 µM) | > 256 | 8 | 0.5 (≈ 0.599 µM) | 4 (≈ 4.79 µM) | 256 (≈ 307 µM) |  | 32 (≈ 38.3 µM) |  | 1 (≈ 1.2 µM) | > 4 | >8 | > 256 | 8 (≈ 9.58 µM) |  | 256 (≈ 307 µM) | >8 | 1 | 256 (≈ 307 µM) | 2 |
| C#CCNCCC(=O)O[C@H]1[C@H](C)[C@@H](O[C@@H]2O[C@H](C)C[C@H](N(C)C)[C@H]2O)[C@](C)(OC)C[C@@H](C)/C(=N\OC)[C@H](C)[C@H]2OC(=O)O[C@]2(C)[C@@H](CC)OC(=O)[C@@H]1C | 2 (≈ 2.65 µM) | > 256 | 8 | 0.5 (≈ 0.663 µM) | 4 (≈ 5.31 µM) | 256 (≈ 340 µM) |  | 16 (≈ 21.2 µM) |  | 0.13 (≈ 0.172 µM) | > 4 | >8 | > 128 | 1 (≈ 1.33 µM) |  | 128 (≈ 170 µM) | >8 | 1 | 128 (≈ 170 µM) | 2 |
| CC[C@H]1OC(=O)[C@H](C)[C@@H](OC(=O)NCCCc2ccc3c(c2)c(=O)c(C(=O)O)cn3C2CC2)[C@H](C)[C@@H](O[C@@H]2O[C@H](C)C[C@H](N(C)C)[C@H]2O)[C@](C)(OC)C[C@@H](C)/C(=N\OC)[C@H](C)[C@H]2OC(=O)O[C@@]21C | 2 (≈ 2.09 µM) | > 256 | 2 | 4 (≈ 4.18 µM) | 8 (≈ 8.36 µM) | 256 (≈ 267 µM) |  | 32 (≈ 33.4 µM) |  | 1 (≈ 1.04 µM) | 8 (≈ 8.36 µM) | 2 | > 256 | 2 (≈ 2.09 µM) |  | 256 (≈ 267 µM) | >8 | 1 | 256 (≈ 267 µM) | 4 |
| CC[C@H]1OC(=O)[C@H](C)[C@@H](OC(=O)NCCCCc2cccnc2)[C@H](C)[C@@H](O[C@@H]2O[C@H](C)C[C@H](N(C)C)[C@H]2O)[C@](C)(OC)C[C@@H](C)/C(=N\OC)[C@H](C)[C@H]2OC(=O)O[C@@]21C | 8 (≈ 9.74 µM) |  | 4 | 128 (≈ 156 µM) | 8 (≈ 9.74 µM) | > 256 |  | 32 (≈ 39 µM) |  | 0.5 (≈ 0.609 µM) | 128 (≈ 156 µM) | 1 | > 256 | 2 (≈ 2.44 µM) |  | 256 (≈ 312 µM) | >8 | 1 | 256 (≈ 312 µM) | 1 |
